In brackets after ≈: the same amount, converted by molar mass.
Tests used:
[1] = system: Staphylococcus epidermidis; experiment: Antibacterial activity against 10^4 CFU methicillin-resistant Staphylococcus epidermidis 09-2 after 18 hrs by CLSI agar dilution method; type: functional; conditions: 09-2, 18 h
[2] = system: Streptococcus pneumoniae; experiment: Antibacterial activity against 10^4 CFU Streptococcus pneumoniae 08-4 after 18 hrs by CLSI agar dilution method; type: functional; conditions: 08-4, 18 h
[3] = system: Escherichia coli; experiment: Antibacterial activity against 10^4 CFU Escherichia coli 08-21 after 18 hrs by CLSI agar dilution method; type: functional; conditions: 08-21, 18 h
[4] = system: Klebsiella pneumoniae; experiment: Antibacterial activity against 10^4 CFU Klebsiella pneumoniae 09-23 after 18 hrs by CLSI agar dilution method; type: functional; conditions: 09-23, 18 h
[5] = system: Pseudomonas aeruginosa; experiment: Antibacterial activity against 10^4 CFU Pseudomonas aeruginosa 09-32 after 18 hrs by CLSI agar dilution method; type: functional; conditions: 09-32, 18 h
[6] = system: Enterococcus faecalis; experiment: Antibacterial activity against 10^4 CFU Enterococcus faecalis 08-10 after 18 hrs by CLSI agar dilution method; type: functional; conditions: 08-10, 18 h
[7] = system: Enterococcus faecium; experiment: Antibacterial activity against 10^4 CFU Enterococcus faecium 08-2 after 18 hrs by CLSI agar dilution method; type: functional; conditions: 08-2, 18 h
[8] = Cytotoxicity against MDCK cells after 48 hrs by CPE assay; type: cell-based, Canis lupus familiaris; conditions: dog
Outline: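 MDCK cells kept in Minimum Essential Medium with Earle's salt plus 10% fetal bovine serum at 37 °C, 5% CO₂. […] Medium then replaced by assay medium with or without compound. After 48 h exposure, viability read by CPE assay. CC₅₀ calculated by Reed–Muench analysis.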

[9] = system: Klebsiella pneumoniae; experiment: Antibacterial activity against 10^4 CFU Klebsiella pneumoniae 09-22 after 18 hrs by CLSI agar dilution method; type: functional; conditions: 09-22, 18 h
[10] = system: Staphylococcus epidermidis; experiment: Antibacterial activity against 10^4 CFU methicillin-sensitive Staphylococcus epidermidis 09-6 after 18 hrs by CLSI agar dilution method; type: functional; conditions: 09-6, 18 h
[11] = system: Pseudomonas aeruginosa; experiment: Antibacterial activity against 10^4 CFU Pseudomonas aeruginosa ATCC 27853 after 18 hrs by CLSI agar dilution method; type: functional; conditions: ATCC 27853, 18 h
[12] = system: Staphylococcus aureus; experiment: Antibacterial activity against 10^4 CFU methicillin-resistant Staphylococcus aureus 08-1 after 18 hrs by CLSI agar dilution method; type: functional; conditions: 08-1, 18 h
[13] = system: Escherichia coli; experiment: Antibacterial activity against 10^4 CFU Escherichia coli ATCC 25922 after 18 hrs by CLSI agar dilution method; type: functional; conditions: ATCC 25922, 18 h
[14] = system: Staphylococcus aureus; experiment: Antibacterial activity against 10^4 CFU Staphylococcus aureus ATCC 25923 after 18 hrs by CLSI agar dilution method; type: functional; conditions: ATCC 25923, 18 h
[15] = system: Enterococcus faecalis; experiment: Antibacterial activity against 10^4 CFU Enterococcus faecalis 08-12 after 18 hrs by CLSI agar dilution method; type: functional; conditions: 08-12, 18 h
[16] = system: Staphylococcus aureus; experiment: Antibacterial activity against 10^4 CFU methicillin-sensitive Staphylococcus aureus 08-1 after 18 hrs by CLSI agar dilution method; type: functional; conditions: 08-1, 18 h
[17] = system: Enterococcus faecium; experiment: Antibacterial activity against 10^4 CFU Enterococcus faecium 06-7 after 18 hrs by CLSI agar dilution method; type: functional; conditions: 06-7, 18 h

## CO/N=C1\CN(c2nc3c(cc2F)c(=O)c(C(=O)O)cn3C2CC2)CC1CN (stereo not drawn) [GEMIFLOXACIN]
[1]
  MIC: 0.125 µg/mL (≈ 0.321 µM)
[2]
  MIC: 0.25 µg/mL (≈ 0.642 µM)
[3]
  MIC: 16 µg/mL (≈ 41.1 µM)
[4]
  MIC: 8 µg/mL (≈ 20.5 µM)
[5]
  MIC: 0.25 µg/mL (≈ 0.642 µM)
[6]
  MIC: 16 µg/mL (≈ 41.1 µM)
[7]
  MIC: 2 µg/mL (≈ 5.14 µM)
[8]
  CC50 at 48 h: 321 µM
[9]
  MIC: 8 µg/mL (≈ 20.5 µM)
[10]
  MIC: 0.25 µg/mL (≈ 0.642 µM)
[11]
  MIC: 2 µg/mL (≈ 5.14 µM)
[12]
  MIC: 0.25 µg/mL (≈ 0.642 µM)
[13]
  MIC: 4 µg/mL (≈ 10.3 µM)
[14]
  MIC: 0.125 µg/mL (≈ 0.321 µM)
[15]
  MIC: 16 µg/mL (≈ 41.1 µM)
[16]
  MIC: 0.06 µg/mL (≈ 0.154 µM)
[17]
  MIC: 16 µg/mL (≈ 41.1 µM)

## COc1c(N2CCNC(C)C2)c(F)cc2c(=O)c(C(=O)O)cn(C3CC3)c12 (stereo not drawn) [GATIFLOXACIN]
[1]
  MIC: 0.25 µg/mL (≈ 0.666 µM)
[2]
  MIC: 0.25 µg/mL (≈ 0.666 µM)
[3]
  MIC: 8 µg/mL (≈ 21.3 µM)
[4]
  MIC: 2 µg/mL (≈ 5.33 µM)
[5]
  MIC: 16 µg/mL (≈ 42.6 µM)
[6]
  MIC: 8 µg/mL (≈ 21.3 µM)
[7]
  MIC: 2 µg/mL (≈ 5.33 µM)
[8]
  CC50 at 48 h: 396 µM
[9]
  MIC: 0.25 µg/mL (≈ 0.666 µM)
[10]
  MIC: 0.25 µg/mL (≈ 0.666 µM)
[11]
  MIC: 1 µg/mL (≈ 2.66 µM)
[12]
  MIC: 0.25 µg/mL (≈ 0.666 µM)
[13]
  MIC: 4 µg/mL (≈ 10.7 µM)
[14]
  MIC: 0.06 µg/mL (≈ 0.16 µM)
[15]
  MIC: 4 µg/mL (≈ 10.7 µM)
[16]
  MIC: 0.06 µg/mL (≈ 0.16 µM)
[17]
  MIC: 4 µg/mL (≈ 10.7 µM)

## CCO/N=C1\CN(c2nc3c(cc2F)c(=O)c(C(=O)O)cn3-c2ccc(F)cc2F)CCC1(C)N (stereo not drawn)
[1]
  MIC: 0.25 µg/mL (≈ 0.511 µM)
[2]
  MIC: 0.25 µg/mL (≈ 0.511 µM)
[3]
  MIC: 32 µg/mL (≈ 65.4 µM)
[4]
  MIC: 32 µg/mL (≈ 65.4 µM)
[5]
  MIC: 0.5 µg/mL (≈ 1.02 µM)
[6]
  MIC: 8 µg/mL (≈ 16.3 µM)
[7]
  MIC: 64 µg/mL (≈ 131 µM)
[8]
  CC50 at 48 h: 128 µM
[9]
  MIC: 32 µg/mL (≈ 65.4 µM)
[10]
  MIC: 0.25 µg/mL (≈ 0.511 µM)
[11]
  MIC: 4 µg/mL (≈ 8.17 µM)
[12]
  MIC: 2 µg/mL (≈ 4.09 µM)
[13]
  MIC: 16 µg/mL (≈ 32.7 µM)
[14]
  MIC: 0.25 µg/mL (≈ 0.511 µM)
[15]
  MIC: 32 µg/mL (≈ 65.4 µM)
[16]
  MIC: 0.25 µg/mL (≈ 0.511 µM)
[17]
  MIC: > 128 µg/mL

## CO/N=C1\CN(c2nc3c(cc2F)c(=O)c(C(=O)O)cn3C2CC2)CCC1(C)N (stereo not drawn)
[1]
  MIC: 0.25 µg/mL (≈ 0.62 µM)
[2]
  MIC: 4 µg/mL (≈ 9.92 µM)
[3]
  MIC: 16 µg/mL (≈ 39.7 µM)
[4]
  MIC: 2 µg/mL (≈ 4.96 µM)
[5]
  MIC: 16 µg/mL (≈ 39.7 µM)
[6]
  MIC: 16 µg/mL (≈ 39.7 µM)
[7]
  MIC: 64 µg/mL (≈ 159 µM)
[8]
  CC50 at 48 h: 77.4 µM
[9]
  MIC: 16 µg/mL (≈ 39.7 µM)
[10]
  MIC: 0.25 µg/mL (≈ 0.62 µM)
[11]
  MIC: 4 µg/mL (≈ 9.92 µM)
[12]
  MIC: 0.25 µg/mL (≈ 0.62 µM)
[13]
  MIC: 8 µg/mL (≈ 19.8 µM)
[14]
  MIC: 0.25 µg/mL (≈ 0.62 µM)
[15]
  MIC: 16 µg/mL (≈ 39.7 µM)
[16]
  MIC: 0.25 µg/mL (≈ 0.62 µM)
[17]
  MIC: 16 µg/mL (≈ 39.7 µM)
